Tests used:
[1] = target: T1, Xanthine dehydrogenase/oxidase (Bos taurus, UniProt P80457); assay: Inhibition of bovine milk xanthine oxidase at 1000 uM pre-incubated for 30 mins followed by xanthine addition and measured every 30 secs for 5 mins by spectrophotometry; details: cattle
Method in brief: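 XO inhibition tested up to 1000 µM, the highest concentration tested; compounds precipitate above this. IC50 values from three experiments, reported as mean ± SEM.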

[2] = Antioxidant activity assessed as ABTS free radical scavenging activity by measuring trolox equivalents after 6 mins; type: functional
Method in brief: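 ABTS radical scavenging, expressed as trolox equivalent: (mmol trolox)/(mmol tested compound).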

[3] = Antioxidant activity assessed as DPPH free radical scavenging activity incubated for 30 mins at 2000 uM; type: functional
Method in brief: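 DPPH radical scavenging, given as percent inhibitory rate with test compound at 2000 µM.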

[4] = target: T1, Xanthine dehydrogenase/oxidase; assay: Inhibition of bovine milk xanthine oxidase pre-incubated for 30 mins followed by xanthine addition and measured every 30 secs for 5 mins by spectrophotometry
[5] = target: T1, Xanthine dehydrogenase/oxidase; assay: Mixed type inhibition of bovine milk xanthine oxidase pre-incubated for 30 mins followed by xanthine addition and measured every 30 secs for 5 mins by spectrophotometry based L-B plot analysis; details: cattle
Method in brief: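 Inhibition type from Michaelis–Menten kinetics. Initial XO velocity measured at increasing xanthine concentrations with inhibitor at 0, 25, 50 and 100 µM. Activity read as change in absorbance at 295 nm per unit time; mode assigned from overlaid Lineweaver–Burk reciprocal plots.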

[6] = Antioxidant activity assessed as DPPH free radical scavenging activity incubated for 30 mins; type: functional
Mus musculus [7] = assay: Anti-hyperuricemic activity in potassium oxonate-induced hyperuricemic Kun-Ming mouse assessed as serum uric acid level at 10 mg/kg/day, ig for 7 days and measured 1 hr post last dose (reference value: 5.89 +/- 0.36 mg/dl); type: functional
Mus musculus [8] = assay: Anti-hyperuricemic activity in potassium oxonate-induced hyperuricemic Kun-Ming mouse assessed as serum uric acid level at 50 mg/kg/day, ig for 7 days and measured 1 hr post last dose (reference value: 5.89 +/- 0.36 mg/dl); type: functional
Mus musculus [9] = assay: Anti-hyperuricemic activity in potassium oxonate-induced hyperuricemic Kun-Ming mouse assessed as xanthine oxidase activity per gram of protein at 10 mg/kg/day, ig for 7 days and measured 1 hr post last dose (reference value: 81.5 +/- 1.4 U/g protein); type: functional
Mus musculus [10] = assay: Anti-hyperuricemic activity in potassium oxonate-induced hyperuricemic Kun-Ming mouse assessed as xanthine oxidase activity per gram of protein at 50 mg/kg/day, ig for 7 days and measured 1 hr post last dose (reference value: 81.5 +/- 1.4 U/g protein); type: functional
Mus musculus [11] = assay: Anti-hyperuricemic activity in potassium oxonate-induced hyperuricemic Kun-Ming mouse assessed as reduction in serum uric acid level at 10 and 50 mg/kg/day, ig for 7 days and measured 1 hr post last dose; type: functional, organism-based
Mus musculus [12] = assay: Toxicity in Kun-Ming mouse assessed as induction of mortality at 5000 mg/kg, ig measured continuously for first 4 hrs and intermittently for next 24 hrs; type: organism-based; details: in vivo, po
Method in brief: (§1)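 Mice received a single 5,000 mg/kg dose. They were watched continuously for the first 4 h and intermittently over the next 24 h for abnormal behaviour and mortality. Water intake, food intake and body weight were tracked over the experimental period. The protocol was adapted from an earlier reported acute toxicity study.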

Mus musculus [13] = assay: Toxicity in Kun-Ming mouse assessed as effect on water consumption at 5000 mg/kg, ig measured continuously for first 4 hrs and intermittently for next 24 hrs; type: organism-based; details: in vivo, po; method in brief: as §1
Mus musculus [14] = assay: Toxicity in Kun-Ming mouse assessed as effect on food consumption at 5000 mg/kg, ig measured continuously for first 4 hrs and intermittently for next 24 hrs; type: organism-based; details: in vivo, po; method in brief: as §1
Mus musculus [15] = assay: Toxicity in Kun-Ming mouse assessed as induction of body weight reduction at 5000 mg/kg, ig measured continuously for first 4 hrs and intermittently for next 24 hrs; type: organism-based; details: in vivo, po; method in brief: as §1

T1 sequence (P80457 whole entry): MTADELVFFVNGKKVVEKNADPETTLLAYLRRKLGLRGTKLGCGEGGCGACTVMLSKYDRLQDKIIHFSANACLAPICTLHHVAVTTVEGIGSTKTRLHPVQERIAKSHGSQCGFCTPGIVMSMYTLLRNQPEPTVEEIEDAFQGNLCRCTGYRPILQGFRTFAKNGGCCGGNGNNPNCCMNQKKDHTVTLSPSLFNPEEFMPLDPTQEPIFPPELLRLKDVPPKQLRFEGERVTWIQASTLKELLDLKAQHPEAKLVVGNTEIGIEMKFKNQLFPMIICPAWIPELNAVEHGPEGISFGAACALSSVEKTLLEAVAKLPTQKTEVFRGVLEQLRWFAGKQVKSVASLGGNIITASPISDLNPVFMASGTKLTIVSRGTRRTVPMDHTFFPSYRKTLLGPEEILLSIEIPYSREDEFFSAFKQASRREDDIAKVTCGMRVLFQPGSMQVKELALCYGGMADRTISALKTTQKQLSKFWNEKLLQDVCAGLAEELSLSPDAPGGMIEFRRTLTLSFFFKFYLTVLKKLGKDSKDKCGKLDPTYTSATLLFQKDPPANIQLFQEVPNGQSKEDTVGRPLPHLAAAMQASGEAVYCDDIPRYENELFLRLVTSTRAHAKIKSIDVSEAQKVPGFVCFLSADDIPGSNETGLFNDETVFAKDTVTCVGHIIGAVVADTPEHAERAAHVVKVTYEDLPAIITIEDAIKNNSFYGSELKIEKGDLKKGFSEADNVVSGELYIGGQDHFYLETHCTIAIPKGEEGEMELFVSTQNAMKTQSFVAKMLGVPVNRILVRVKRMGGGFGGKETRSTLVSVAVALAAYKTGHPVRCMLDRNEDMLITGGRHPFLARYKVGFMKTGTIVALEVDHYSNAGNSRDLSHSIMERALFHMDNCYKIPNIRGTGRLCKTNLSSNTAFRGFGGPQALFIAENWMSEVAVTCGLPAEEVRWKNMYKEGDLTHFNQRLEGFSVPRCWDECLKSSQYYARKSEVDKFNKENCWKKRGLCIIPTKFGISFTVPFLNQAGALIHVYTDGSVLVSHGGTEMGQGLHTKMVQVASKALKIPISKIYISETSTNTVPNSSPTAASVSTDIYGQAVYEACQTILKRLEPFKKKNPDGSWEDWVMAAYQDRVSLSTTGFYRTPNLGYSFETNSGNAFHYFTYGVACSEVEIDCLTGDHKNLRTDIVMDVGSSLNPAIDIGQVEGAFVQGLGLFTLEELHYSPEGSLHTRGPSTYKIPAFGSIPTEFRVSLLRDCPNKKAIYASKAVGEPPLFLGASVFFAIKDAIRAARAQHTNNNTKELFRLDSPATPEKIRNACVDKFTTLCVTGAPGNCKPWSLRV

IC50 [4]	Structure (SMILES)	Activity (mmolequiv/mmol) [2]	inhibition [3]	other results
–	O=C(/C=C/c1ccc(O)cc1O)c1ccccc1	< 0.1	10.8%	inhibition (INH) [1]: Not Active
88.3 µM	O=C(/C=C/c1cccc(O)c1)c1cccc(O)c1	0.18	24.3%	–
79.4 µM	O=C(/C=C/c1ccc(O)cc1)c1ccccc1O	0.24	23.1%	–
108 µM	O=C(/C=C/c1cccc(O)c1)c1ccc(O)cc1O	0.45	38.6%	–
117 µM	O=C(/C=C/c1ccc(O)cc1)c1ccc(O)cc1 [4,4'-DIHYDROXYCHALCONE]	0.43	35.9%	–
133 µM	O=C(/C=C/c1ccc(O)cc1)c1cccc(O)c1	0.16	19.7%	–
145 µM	O=C(/C=C/c1ccccc1O)c1ccccc1	< 0.1	10.8%	–
–	Oc1ccc(/C=C/c2cc(O)cc(O)c2)cc1 [RESVERATROL]	0.65	–	IC50 [6]: 95.1 µM
228 µM	O=C(/C=C/c1cccc(O)c1)c1ccccc1 [3-HYDROXY CHALCONE]	< 0.1	11.3%	–
165 µM	O=C(/C=C/c1ccccc1)c1cccc(O)c1	< 0.1	11.7%	–
71.3 µM	O=C(/C=C/c1ccccc1)c1ccccc1O [2'-HYDROXYCHALCONE]	< 0.1	13.5%	–
–	O=C(/C=C/c1ccccc1)c1ccc(O)cc1 [4'-HYDROXYCHALCONE]	< 0.1	12.5%	inhibition (INH) [1]: Not Active
159 µM	O=C(/C=C/c1ccc(O)cc1)c1ccccc1 [4-HYDROXYCHALCONE]	< 0.1	25.7%	–
–	Oc1ncnc2[nH]ncc12 [ALLOPURINOL]	< 0.1	20.5%	Activity (Mus musculus [7]): 4.14 mg/dL; Activity (Mus musculus [9]): 50.9 U/g protein
107 µM	O=C(/C=C/c1ccccc1)c1ccc(O)cc1O [2',4'-DIHYDROXYCHALCONE]	0.38	–	IC50 [6]: 197 µM
87.4 µM	O=C(/C=C/c1ccccc1O)c1ccccc1O	0.17	28%	–
–	O=C(/C=C/c1ccccc1)c1ccccc1 [CHALCONE]	< 0.1	18.4%	inhibition (INH) [1]: Not Active
91.8 µM	O=C(/C=C/c1cccc(O)c1)c1ccccc1O	0.93	–	IC50 [6]: 108 µM

Structure (SMILES)	IC50 [4]	Activity (mmolequiv/mmol) [2]	inhibition [3]	other results
O=C(/C=C/c1ccccc1O)c1ccc(O)cc1O	56.8 µM	0.87	–	inhibition (INH) [5]: Active; IC50 [6]: 128 µM; Activity (Mus musculus [7]): 5.21 mg/dL; Activity (Mus musculus [8]): 4.5 mg/dL; Activity (Mus musculus [9]): 73.2 U/g protein; Activity (Mus musculus [10]): 64.1 U/g protein; Activity (Mus musculus [11]): Dose-dependent effect; Activity (Mus musculus [12]): Non-Toxic; Activity (Mus musculus [13]): Non-Toxic; Activity (Mus musculus [14]): Non-Toxic; Activity (Mus musculus [15]): Non-Toxic
O=C(/C=C/c1ccc(O)cc1)c1ccc(O)cc1O [ISOLIQUIRITIGENIN]	47.3 µM	0.51	–	IC50 [6]: 287 µM; Activity (Mus musculus [7]): 5.14 mg/dL; Activity (Mus musculus [8]): 4.45 mg/dL; Activity (Mus musculus [9]): 70.5 U/g protein; Activity (Mus musculus [10]): 62 U/g protein; Activity (Mus musculus [12]): Non-Toxic; Activity (Mus musculus [13]): Non-Toxic; Activity (Mus musculus [14]): Non-Toxic; Activity (Mus musculus [15]): Non-Toxic

From ChEMBL document CHEMBL4043097, “Synthesis and evaluation of hydroxychalcones as multifunctional non-purine xanthine oxidase inhibitors for the treatment of hyperuricemia” (Bioorg Med Chem Lett, 2017)
